Activity calls are given as the source filed them. The calls are words filed in the database; no cut-off is given here.
How the values were obtained:
[1] = system: H4; assay: Cytotoxicity against human H4 cells expressing wild type betaAPP695 assessed as decrease in cell protein at 30 uM after 24 hrs; format: cell-based; design: scale not given: the % may be the effect or the level left; details: h4, 24 h
In short: (§1)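 Serum-starved H4βAPP695wt cells are treated for 24 h with drug in DMSO (0.02% DMSO vehicle control). Total Aβ in conditioned medium is measured by sandwich ELISA with 6E10 capture and 4G8 detection, normalized to lysate protein by BCA. Cytotoxicity is read as total cell protein. Quadruplicate wells in 1-4 independent experiments give the % decrease versus vehicle.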

[2] = system: H4; assay: Induction of alpha-secretase-mediated reduction in amyloid beta secretion in human H4 cells expressing wild type betaAPP695 at 10 uM after 24 hrs […] relative to control; format: cell-based; design: scale not given: the % may be the effect or the level left; in short: as §1
[3] = system: H4; assay: Induction of alpha-secretase-mediated reduction in amyloid beta secretion in human H4 cells expressing wild type betaAPP695 placed in lower chamber treated with […] compound placed in upper chamber containing human Caco-2 cells for 4 hrs measured 24 hrs after media treatment […]; format: cell-based; design: scale not given: the % may be the effect or the level left
In short: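 Caco-2 cells are seeded at 70000 per Transwell insert and grown 21 days to TEER >160 Ω/cm2. Drug at 40 μM with 20 μg/mL lucifer yellow goes in the apical chamber in serum-free medium. After 4 h, basal medium is checked for lucifer yellow and applied to H4βAPP695wt cells for 24 h. Secreted Aβ by ELISA is compared with direct 10 μM drug as % activity passing.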

[4] = system: H4; assay: Induction of alpha-secretase-mediated reduction in amyloid beta secretion in human H4 cells expressing wild type betaAPP695 assessed as remaining drug activity treated with media containing human THLE3 cells incubated with 10 uM compound for 24 hrs measured 24 hrs after media treatment […]; format: cell-based
[5] = system: H4; assay: Cytotoxicity against human H4 cells expressing wild type betaAPP695 assessed as decrease in cell protein at 10 uM after 24 hrs; format: cell-based; design: scale not given: the % may be the effect or the level left; details: h4, 24 h; in short: as §1
[6] = system: H4; assay: Induction of alpha-secretase-mediated reduction in amyloid beta secretion in human H4 cells expressing wild type betaAPP695 at 30 uM after 24 hrs […] relative to control; format: cell-based; design: scale not given: the % may be the effect or the level left; in short: as §1
[7] = system: H4; assay: Induction of alpha-secretase-mediated reduction in amyloid beta secretion in human H4 cells expressing wild type betaAPP695 treated with media containing human THLE3 cells incubated with 10 uM compound for 24 hrs […]; format: cell-based; design: scale not given: the % may be the effect or the level left; details: in the assay text read “20 uM” for “10 uM”
[8] = system: Mus musculus; assay: Reduction in amyloid beta levels in transgenic C57BL/6 mouse brain at 100 mg/kg, iv after 6 hrs; format: functional; design: scale not given: the % may be the effect or the level left
In short: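 Two-month-old female APPswe/PSEN1dE9 C57BL/6 mice (20-25 g) under ketamine/xylazine receive retro-orbital iv injection of 2.5 mg in 150 μL (∼100-125 mg/kg) or vehicle. After 6 h, one hemisphere without cerebellum is homogenized in 5 M guanidine HCl/50 mM Tris pH 8.3. Total Aβ is measured by ELISA and normalized to brain protein by BCA.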

[9] = system: H4; assay: Activation of alpha-secretase in human H4 cells expressing wild type betaAPP695 assessed as increase in alpha-CTF levels at 10 uM after 24 hrs by Western blotting; format: cell-based
In short: (§2)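 H4βAPP695wt cells are switched to serum-free medium 24 h before treatment, then exposed to drug in DMSO or vehicle for 24 h. Conditioned medium gets protease inhibitors and is cleared, with its volume adjusted to lysate protein; sAPPα is probed with 6E10 and sAPPβ with a specific antibody (1:1000), detected by ECL. Lysates in RIPA (20 μg protein) go on 4-20% Bis-Tris gels. Bands are quantified by densitometry.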

[10] = system: H4; assay: Activation of alpha-secretase in human H4 cells expressing wild type betaAPP695 assessed as increase in sAPPalpha levels at 10 uM after 24 hrs by Western blotting; format: cell-based; in short: as §2
[11] = system: H4; assay: Induction of alpha-secretase-mediated reduction in amyloid beta secretion in human H4 cells expressing wild type betaAPP695 by […] in presence of PKC-inhibitor bisindolyl-maleimide; format: cell-based
In short: (§3)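 H4βAPP695wt cells in serum-free medium receive a PKC inhibitor 30 min before a 24 h drug challenge. Secreted Aβ is measured by ELISA and compared with the respective control for each inhibitor, N = 4.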

[12] = system: H4; assay: Induction of alpha-secretase-mediated amyloid beta lowering activity in human H4 cells expressing wild type betaAPP695 at 1 uM after 24 hrs by ELISA; format: cell-based; in short: as §1
[13] = system: H4; assay: Increase in alpha-secretase activity in human H4 cell lysate expressing wild type betaAPP695 at 10 uM after 24 hrs by fluorescence method; format: cell-based
In short: (§4)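 H4βAPP695wt cells are treated with drug or vehicle for 24 h, washed in cold PBS and lysed on ice for 10 min. 50 μg lysate protein plus reaction buffer and fluorogenic peptide substrate are incubated 2 h at 37 °C in the dark. Fluorescence is read at ex 355/em 510 nm after subtracting the no-lysate blank, N = 6.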

[14] = system: H4; assay: Increase in alpha-secretase activity in human H4 cells expressing wild type betaAPP695 at 10 uM after 24 hrs by fluorescence method; format: cell-based; in short: as §4
[15] = system: H4; assay: Induction of alpha-secretase-mediated reduction in amyloid beta secretion in human H4 cells expressing wild type betaAPP695 by […] in presence of PKC-inhibitor calphostin C; format: cell-based; in short: as §3
[16] = system: H4; assay: Induction of alpha-secretase-mediated reduction in amyloid beta secretion in human H4 cells expressing wild type betaAPP695 […] in presence of PKC-inhibitor rottlerin; format: cell-based; in short: as §3
[17] = system: H4; assay: Activation of alpha-secretase in human H4 cells expressing wild type betaAPP695 assessed as increase in sAPPbeta levels at 10 uM after 24 hrs by Western blotting; format: cell-based; in short: as §2
[18] = system: H4; assay: Activation of alpha-secretase in human H4 cells expressing wild type betaAPP695 assessed as increase in ratio of active-ADAM9 to pro-ADAM9 level at 10 uM after 24 hrs by Western blotting; format: cell-based
In short: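 H4βAPP695wt cells are held in serum-free medium for 24 h, then given increasing drug concentrations for 24 h. RIPA lysates (20 μg protein) are immunoblotted with antibodies for ADAM9, ADAM10 and ADAM17, and pro and active forms are quantified by densitometry as an active/pro ratio, N = 3 per group.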

[19] = system: H4; assay: Cytotoxicity against human H4 cells expressing wild type betaAPP695 at 10 uM after 24 hrs by methylene blue staining; format: cell-based; details: h4, 24 h
In short: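 Primary screen in H4βAPP695wt cells: drugs are delivered by the hanging drop method at an estimated 10-25 μM, and conditioned medium is collected at 24 h. Cytotoxicity is assessed by methylene blue staining of cells in the wells, with each compound run in a single well and hits rescreened in duplicate.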

## COc1cccc(CSCCNC(=O)c2c(Cl)cccc2Cl)c1OC
[1]
  Activity: 8.7%
[2]
  Activity: 57.8%
[3]
  Activity: 26.5%
[4]
  Activity: 3%
[5]
  Activity: -0.1%
[6]
  Activity: 72.8%
[7]
  Activity: 1.9%

## O=C(NCCSCc1ccccc1)c1c(Cl)cccc1Cl
[1]
  Activity: -0.7%
[2]
  Activity: 51.6%
[3]
  Activity: 31%
[4]
  Activity: 52%
[5]
  Activity: -1.1%
[6]
  Activity: 58.6%
[7]
  Activity: 27%

## Cc1cccc(CSCCNC(=O)c2c(Cl)cccc2Cl)c1
[1]
  Activity: 16.6%
[2]
  Activity: 70.5%
[3]
  Activity: 49.9%
[8]
  Activity: 39.6%
[4]
  Activity: 54%
[5]
  Activity: 11.7%
[6]
  Activity: 85.8%
[7]
  Activity: 38.3%

## O=C(NCCSCc1cccc(Cl)c1)c1c(Cl)cccc1Cl
[9]
  Activity: Active
[10]
  Activity: Active
[11]
  Activity: Active
[12]
  Activity: Active
[2]
  Activity: 75.3%
[3]
  Activity: 26.7%
[13]
  Activity: inactive
[4]
  Activity: 50%
[14]
  Activity: 20%
[15]
  Activity: Active
[16]
  Activity: Active
[17]
  Activity: inactive
[18]
  Activity: 31%
[7]
  Activity: 34.6%

## O=C(NCCSCc1cccc(I)c1)c1c(Cl)cccc1Cl
[1]
  Activity: 19%
[2]
  Activity: 84.4%
[3]
  Activity: 1.1%
[4]
  Activity: 47%
[5]
  Activity: 9.2%
[6]
  Activity: 88.3%
[7]
  Activity: 40%

## O=C(NCCSCc1ccc(Cl)cc1)c1ccc(Cl)cc1Cl
[2]
  Activity: 5.3%
[19]
  Activity: Non-toxic

## COc1cc(Cl)cc(CSCCNC(=O)c2c(Cl)cccc2Cl)c1
[1]
  Activity: 0.4%
[2]
  Activity: 67.7%
[3]
  Activity: 2.7%
[4]
  Activity: 49%
[5]
  Activity: 0.9%
[6]
  Activity: 81%
[7]
  Activity: 33.5%

## O=C(NCCSCc1cccc(O)c1)c1c(Cl)cccc1Cl
[1]
  Activity: 6.6%
[2]
  Activity: 56.4%
[4]
  Activity: 41%
[5]
  Activity: 6.3%
[6]
  Activity: 67.7%
[7]
  Activity: 23.1%

## COc1cccc(CSCCNC(=O)c2c(Cl)cccc2Cl)c1
[1]
  Activity: 13.2%
[2]
  Activity: 60.6%
[3]
  Activity: 17.9%
[4]
  Activity: 37%
[5]
  Activity: 8.4%
[6]
  Activity: 73.9%
[7]
  Activity: 22.2%

## O=C(NCCSCc1ccccc1Cl)c1c(Cl)cccc1Cl
[1]
  Activity: -11%
[2]
  Activity: 75.6%
[3]
  Activity: 31.6%
[4]
  Activity: 65%
[5]
  Activity: -0.5%
[6]
  Activity: 80%
[7]
  Activity: 48.8%

## O=C(NCCSCc1cccc(Cl)c1)c1c(Br)cccc1Br
[1]
  Activity: 20.8%
[2]
  Activity: 74.2%
[5]
  Activity: 6.7%
[6]
  Activity: 83.4%

## O=C(NCCSCc1cc(O)cc(O)c1)c1c(Cl)cccc1Cl
[1]
  Activity: -0.7%
[2]
  Activity: 3.1%
[5]
  Activity: -0.4%
[6]
  Activity: 17.2%

## O=C(NCCSCc1ccccc1)c1ccccc1
[1]
  Activity: -4.1%
[2]
  Activity: -5.7%
[5]
  Activity: 0.7%
[6]
  Activity: 5.5%

## CCOC(=O)c1cccc(CSCCNC(=O)c2c(Cl)cccc2Cl)c1
[1]
  Activity: 5.4%
[2]
  Activity: 3%
[5]
  Activity: 5.8%
[6]
  Activity: 10.1%

## Cc1cccc(C)c1C(=O)NCCSCc1cccc(Cl)c1
[1]
  Activity: -9.4%
[2]
  Activity: 29.5%
[5]
  Activity: 0.9%
[6]
  Activity: 51.6%

## O=C(NCCSCc1cccc(Br)c1)c1c(Br)cccc1Br
[1]
  Activity: 23.9%
[2]
  Activity: 78.6%
[5]
  Activity: 9.8%
[6]
  Activity: 87.3%

## O=C(NCCSCc1cccc(O)c1O)c1c(Cl)cccc1Cl
[1]
  Activity: 14%
[2]
  Activity: -4.3%
[5]
  Activity: -4.8%
[6]
  Activity: 33.1%

## O=C(NCCSCc1cccc(NC(=O)C2CC2)c1)c1c(Cl)cccc1Cl
[1]
  Activity: 3.2%
[2]
  Activity: -21.4%
[5]
  Activity: 3%
[6]
  Activity: -2%

## O=C(NCCSCc1cccc(O)c1)c1c(O)cccc1O
[1]
  Activity: 14.3%
[2]
  Activity: -22.5%
[5]
  Activity: 10.5%
[6]
  Activity: -25.2%

## COc1cccc(CS(=O)(=O)CCNC(=O)c2c(Cl)cccc2Cl)c1
[1]
  Activity: 8.9%
[2]
  Activity: 5.3%
[5]
  Activity: 1.2%
[6]
  Activity: 4.9%

## O=C(Cc1c(Cl)cccc1Cl)NCCSCc1cccc(Cl)c1
[1]
  Activity: -0.7%
[2]
  Activity: 6.7%
[5]
  Activity: -1.3%
[6]
  Activity: 13.5%

## O=C(NCCSCc1ccc(Cl)cc1)c1c(Cl)cccc1Cl
[1]
  Activity: 3%
[2]
  Activity: 21.8%
[5]
  Activity: -6.4%
[6]
  Activity: 36.5%
